Converted amounts (≈) assume the structure as drawn.
Columns and labels:
Assay type in all cases: functional
[1] = test system: Fusobacterium necrophorum; assay: Antibacterial activity against Fusobacterium necrophorum assessed as susceptible isolates by CLSI agar dilution method in presence of clavulanate
Method in brief: (§1)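 Agar dilution per CLSI guidelines on nonduplicate anaerobic bloodstream isolates collected at NTUH, January to December 2006. Isolates were spotted by Steers replicator onto supplemented Brucella blood agar and incubated anaerobically for 48 h at 35°C. MIC was the lowest drug concentration that inhibited growth. B. fragilis ATCC 25285, B. thetaiotaomicron ATCC 29741 and E. lentum ATCC 43055 were run as QC in each run.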

Bacteroides fragilis [2] = assay: Antibacterial activity against Bacteroides fragilis assessed as resistant isolates by CLSI agar dilution method in presence of clavulanate
Method in brief: (§2)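 207 nonduplicate anaerobic blood isolates from patients with bloodstream infections at NTUH, collected January–December 2006. MICs were determined by agar dilution following CLSI guidelines. Inocula were applied with a Steers replicator onto supplemented Brucella blood agar and incubated 48 h at 35°C in an anaerobic chamber. MIC was the lowest concentration inhibiting growth. B. fragilis ATCC 25285, B. thetaiotaomicron ATCC 29741 and E. lentum ATCC 43055 served as controls in each run.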

Prevotella intermedia [3] = assay: Antibacterial activity against Prevotella intermedia by CLSI agar dilution method in presence of clavulanate; method in brief: as §1
Parvimonas micra [4] = assay: Antibacterial activity against beta-lactamase producing Micromonas micros by CLSI agar dilution method in presence of clavulanate
Method in brief: (§3)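 CLSI agar dilution MICs for anaerobic blood isolates (nonduplicate) collected from bloodstream-infection patients at a Taiwanese tertiary hospital, January–December 2006. Isolates were spotted by Steers replicator onto supplemented Brucella blood agar and incubated anaerobically for 48 h at 35°C. MIC was the lowest drug concentration inhibiting growth. Each run included B. fragilis ATCC 25285, B. thetaiotaomicron ATCC 29741 and E. lentum ATCC 43055 as quality-control strains.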

Fusobacterium varium [5] = assay: Antibacterial activity against Fusobacterium varium assessed as resistant isolates by CLSI agar dilution method in presence of clavulanate; method in brief: as §2
Prevotella bivia [6] = assay: Antibacterial activity against Prevotella bivia assessed as resistant isolates by CLSI agar dilution method in presence of clavulanate; method in brief: as §2
Prevotella bivia [7] = assay: Antibacterial activity against Prevotella bivia by CLSI agar dilution method in presence of clavulanate; method in brief: as §1
Fusobacterium nucleatum [8] = assay: Antibacterial activity against Fusobacterium nucleatum assessed as susceptible isolates by CLSI agar dilution method in presence of clavulanate; method in brief: as §1
Bacteroides fragilis [9] = assay: Antibacterial activity against Bacteroides fragilis assessed as susceptible isolates by CLSI agar dilution method in presence of clavulanate; method in brief: as §1
Finegoldia magna [10] = assay: Antibacterial activity against beta-lactamase producing Finegoldia magna assessed as susceptible isolates by CLSI agar dilution method in presence of clavulanate; method in brief: as §3
Prevotella bivia [11] = assay: Antibacterial activity against Prevotella bivia assessed as susceptible isolates by CLSI agar dilution method in presence of clavulanate; method in brief: as §1
Prevotella intermedia [12] = assay: Antibacterial activity against Prevotella intermedia assessed as resistant isolates by CLSI agar dilution method in presence of clavulanate; method in brief: as §2
Clostridium perfringens = assay: microbe, parasite or virus in culture
[13] = test system: Peptostreptococcus anaerobius; assay: Antibacterial activity against beta-lactamase producing Peptostreptococcus anaerobius assessed as resistant isolates by CLSI agar dilution method in presence of clavulanate; method in brief: as §2
Fusobacterium mortiferum [14] = assay: Antibacterial activity against Fusobacterium mortiferum by CLSI agar dilution method in presence of clavulanate; method in brief: as §1
Bacteroides caccae = assay: Antibacterial activity against beta-lactamase producing Bacteroides caccae assessed as susceptible isolates by CLSI agar dilution method
Clostridium septicum = assay: Antibacterial activity against beta-lactamase producing Clostridium septicum by CLSI agar dilution method
Parvimonas micra [15] = assay: Antibacterial activity against beta-lactamase producing Micromonas micros assessed as susceptible isolates by CLSI agar dilution method
Veillonella parvula = assay: Antibacterial activity against Veillonella parvula by CLSI agar dilution method in presence of Tazobactam; method in brief: as §1
Clostridium tertium = assay: Antibacterial activity against beta-lactamase producing Clostridium tertium by CLSI agar dilution method
Bacteroides uniformis = assay: Antibacterial activity against beta-lactamase producing Bacteroides uniformis by CLSI agar dilution method
Fusobacterium nucleatum [16] = assay: Antibacterial activity against Fusobacterium nucleatum assessed as susceptible isolates by CLSI agar dilution method
Prevotella intermedia [17] = assay: Antibacterial activity against Prevotella intermedia assessed as susceptible isolates by CLSI agar dilution method
Phocaeicola vulgatus = assay: Antibacterial activity against beta-lactamase producing Bacteroides vulgatus by CLSI agar dilution method
Prevotella bivia [18] = assay: Antibacterial activity against Prevotella bivia assessed as resistant isolates by CLSI agar dilution method
[19] = test system: Fusobacterium necrophorum; assay: Antibacterial activity against Fusobacterium necrophorum assessed as susceptible isolates by CLSI agar dilution method
[20] = test system: Fusobacterium necrophorum; assay: Antibacterial activity against Fusobacterium necrophorum by CLSI agar dilution method
[21] = test system: Clostridium paraputrificum; assay: Antibacterial activity against beta-lactamase producing Clostridium paraputrificum assessed as susceptible isolates by CLSI agar dilution method
Parvimonas micra [22] = assay: Antibacterial activity against beta-lactamase producing Micromonas micros assessed as susceptible isolates by CLSI agar dilution method in presence of Tazobactam; method in brief: as §3
Fusobacterium varium [23] = assay: Antibacterial activity against Fusobacterium varium assessed as resistant isolates by CLSI agar dilution method
Finegoldia magna [24] = assay: Antibacterial activity against beta-lactamase producing Finegoldia magna assessed as susceptible isolates by CLSI agar dilution method in presence of Tazobactam; method in brief: as §3
Fusobacterium mortiferum [25] = assay: Antibacterial activity against Fusobacterium mortiferum by CLSI agar dilution method
[26] = test system: Peptoniphilus asaccharolyticus; assay: Antibacterial activity against beta-lactamase producing Peptoniphilus asaccharolyticus assessed as susceptible isolates by CLSI agar dilution method in presence of Tazobactam; method in brief: as §3
[27] = test system: Prevotella melaninogenica; assay: Antibacterial activity against Prevotella melaninogenica by CLSI agar dilution method in presence of Tazobactam; method in brief: as §1
[28] = test system: Fusobacterium necrophorum; assay: Antibacterial activity against Fusobacterium necrophorum assessed as susceptible isolates by CLSI agar dilution method in presence of Tazobactam; method in brief: as §1
Prevotella intermedia [29] = assay: Antibacterial activity against Prevotella intermedia by CLSI agar dilution method in presence of Tazobactam; method in brief: as §1
Prevotella buccae = assay: Antibacterial activity against Prevotella buccae by CLSI agar dilution method; conditions: Segatella buccae
[30] = test system: Peptostreptococcus anaerobius; assay: Antibacterial activity against beta-lactamase producing Peptostreptococcus anaerobius assessed as susceptible isolates by CLSI agar dilution method
[31] = test system: Clostridium paraputrificum; assay: Antibacterial activity against beta-lactamase producing Clostridium paraputrificum by CLSI agar dilution method
Finegoldia magna [32] = assay: Antibacterial activity against beta-lactamase producing Finegoldia magna assessed as resistant isolates by CLSI agar dilution method in presence of Tazobactam; method in brief: as §2

CC1(C)S[C@@H]2[C@H](NC(=O)[C@H](N)c3ccc(O)cc3)C(=O)N2[C@H]1C(=O)O [AMOXICILLIN]
Activity [1]: 89% | Activity (Bacteroides fragilis [2]): 23% | MIC50 (Prevotella intermedia [3]): 4 µg/mL | MIC90 (Prevotella intermedia [3]): 16 µg/mL | MIC50 (Parvimonas micra [4]): 0.25 µg/mL | MIC90 (Parvimonas micra [4]): 2 µg/mL | Activity (Fusobacterium varium [5]): 7% | Activity (Prevotella bivia [6]): 6% | MIC50 (Prevotella bivia [7]): 4 µg/mL | MIC90 (Prevotella bivia [7]): 16 µg/mL | Activity (Fusobacterium nucleatum [8]): 89% | Activity (Bacteroides fragilis [9]): 63% | Activity (Finegoldia magna [10]): 94% | Activity (Prevotella bivia [11]): 81% | Activity (Prevotella intermedia [12]): 6% | MIC50 (Clostridium perfringens): 0.5 µg/mL (≈ 1.37 µM) | MIC90 (Clostridium perfringens): 2 µg/mL (≈ 5.47 µM) | Activity [13]: 3% | MIC50 (Fusobacterium mortiferum [14]): 2 µg/mL | MIC90 (Fusobacterium mortiferum [14]): 4 µg/mL

CCN1CCN(C(=O)N[C@@H](C(=O)N[C@@H]2C(=O)N3[C@@H]2SC(C)(C)[C@@H]3C(=O)O)c2ccccc2)C(=O)C1=O [PIPERACILLIN]
Activity (Bacteroides caccae): 35% | MIC50 (Clostridium septicum): 0.25 µg/mL (≈ 0.483 µM) | MIC90 (Clostridium septicum): 2 µg/mL (≈ 3.86 µM) | Activity (Parvimonas micra [15]): 97% | MIC (Veillonella parvula): > 0.03 µg/mL | MIC50 (Clostridium tertium): 0.25 µg/mL (≈ 0.483 µM) | MIC90 (Clostridium tertium): 2 µg/mL (≈ 3.86 µM) | MIC50 (Bacteroides uniformis): > 128 µg/mL | MIC90 (Bacteroides uniformis): > 128 µg/mL | Activity (Fusobacterium nucleatum [16]): 90% | Activity (Prevotella intermedia [17]): 71% | MIC50 (Phocaeicola vulgatus): > 128 µg/mL | MIC90 (Phocaeicola vulgatus): > 128 µg/mL | Activity (Prevotella bivia [18]): 22% | Activity [19]: 90% | MIC50 [20]: 2 µg/mL (≈ 3.86 µM) | MIC90 [20]: 8 µg/mL (≈ 15.5 µM) | Activity [21]: 100% | Activity (Parvimonas micra [22]): 97% | Activity (Fusobacterium varium [23]): 10% | Activity (Finegoldia magna [24]): 97% | MIC50 (Fusobacterium mortiferum [25]): 2 µg/mL (≈ 3.86 µM) | MIC90 (Fusobacterium mortiferum [25]): 8 µg/mL (≈ 15.5 µM) | Activity [26]: 97% | MIC [27]: 0.03 µg/mL | MIC50 [27]: 0.03 µg/mL | MIC90 [27]: 1 µg/mL | Activity [28]: 100% | MIC (Prevotella intermedia [29]): 0.03 µg/mL | MIC50 (Prevotella intermedia [29]): 0.03 µg/mL | MIC90 (Prevotella intermedia [29]): 1 µg/mL | MIC50 (Prevotella buccae): 16 µg/mL (≈ 30.9 µM) | MIC90 (Prevotella buccae): 128 µg/mL (≈ 247 µM) | Activity [30]: 97% | MIC50 [31]: 0.25 µg/mL (≈ 0.483 µM) | MIC90 [31]: 2 µg/mL (≈ 3.86 µM) | Activity (Finegoldia magna [32]): 0%

Source: ChEMBL document CHEMBL1671627, “Increasing trends in antimicrobial resistance among clinically important anaerobes and Bacteroides fragilis isolates causing nosocomial infections: emerging resistance to carbapenems” (2008)
